Experimental data from ChEMBL document CHEMBL1123839, “5-Acyl-3-substituted-benzofuran-2(3H)-ones as potential antiinflammatory agents” (1987).

Legend:
Format in all cases: functional
[1] = organism: Cavia porcellus; test: Tested for effect on the production of Lipoxygenase (LO) metabolite, 5,12-diHETE in guinea pig peritoneal polymorphonuclear neutrophils at 30 uM concentration
Procedure, shortened: (§1)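 Guinea pig peritoneal PMNs were incubated with [14C]arachidonic acid and stimulated with calcium ionophore A23187. Compounds were tested at 30 μM in 0.1 N NaOH–Krebs Ringer bicarbonate buffer. Radiolabeled cyclooxygenase and lipoxygenase products were identified by HPLC and GC-MS, separated by TLC and quantified by automatic scanning.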

[2] = organism: Cavia porcellus; test: Tested for effect on the production of Lipoxygenase (LO) metabolite, 5-HETE in guinea pig peritoneal polymorphonuclear neutrophils at 30 uM concentration; procedure, shortened: as §1
[3] = organism: Cavia porcellus; test: Tested for effect on the production of cyclooxygenase (COX) metabolite, PGE-2 (prostaglandin E2) of arachidonic acid in guinea pig peritoneal polymorphonuclear neutrophils at 30 uM concentration; procedure, shortened: as §1
[4] = organism: Cavia porcellus; test: Tested for effect on the production of cyclooxygenase (COX) metabolite, TXB2 of arachidonic acid in guinea pig peritoneal polymorphonuclear neutrophils at 30 uM concentration; procedure, shortened: as §1
[5] = system: Rattus norvegicus; test: Antiinflammatory activity was assessed by the ability to improve the adjuvant induced arthritis in left secondary lesion in rats at oral doses, 33 mg/kg (volume change in the injected paw measured from day 9 to day 18)
[6] = system: Rattus norvegicus; test: Antiinflammatory activity was assessed by the ability to improve the adjuvant induced arthritis in right primary lesion in rats at oral doses, 33 mg/kg (volume change in the injected paw measured from day 0 to day 8)
Procedure, shortened: (§2)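 Female Sprague–Dawley rats (150–170 g), six per group. Arthritis induced by subcutaneous plantar injection of 0.125 mg killed tubercle bacillus in liquid paraffin into the right hind paw. Dosing was 33 mg/kg orally, daily for 14 days, starting the day before adjuvant. Paw volumes were measured by mercury plethysmography every 2–3 days over 18 days. Primary lesion: right paw, days 0–8. Secondary lesions: right and left (uninjected) paws, days 9–18. Areas under the time-course curves were compared with controls by ANOVA.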

[7] = system: Rattus norvegicus; test: Ability to improve the adjuvant induced arthritis in right secondary lesion in rats at oral doses, 33 mg/kg; procedure, shortened: as §2
[8] = organism: Rattus norvegicus; test: Antiinflammatory activity was assessed improvement of adjuvant induced arthritis in rats, determined by joint mobility of the paw; parameters: concentration or dose not given beside the values
Procedure, shortened: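 Adjuvant arthritis was induced in female Sprague–Dawley rats (150–170 g, groups of six) by right-hind-paw plantar injection of killed tubercle bacillus in paraffin. Treatment was 33 mg/kg orally, daily for 14 days, starting the day before adjuvant. Joint involvement was scored as the angle through which the hind paws moved easily, given as percent change versus nontreated controls.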

[9] = organism: Cavia porcellus; test: Tested for effect on the production of cyclooxygenase (COX) metabolite, PGF2-alpha (prostaglandin F2-alpha) of arachidonic acid in guinea pig peritoneal polymorphonuclear neutrophils at 30 uM concentration; procedure, shortened: as §1

| SMILES | Reduction [1] | Reduction [2] | Reduction [3] | Reduction [4] | Reduction [5] | Reduction [6] | Reduction [7] | Reduction [8] | Reduction [9] |
| --- | --- | --- | --- | --- | --- | --- | --- | --- | --- |
| CC1C(=O)Oc2ccc(C(=O)c3ccc(F)cc3)cc21 (configuration not stated) | -25% | 6% | 46% | 76% | 31% | 5% | 10% | -1% | 47% |
| CC1C(=O)Oc2ccc(C(=O)c3ccccc3)cc21 (configuration not stated) | -10% | 10% | 71% | 82% | 52% | 5% | 35% | 29% | 56% |
| O=C1Cc2cc(C(=O)c3cccs3)ccc2O1 | -44% | -33% | 54% | 65% | -35% | 25% | 9% | 5% | 57% |
| O=C1Oc2ccc(C(=O)c3cccs3)cc2/C1=C/c1ccc(C(F)(F)F)cc1 | 68% | 67% | 79% | 95% | 15% | 3% | 19% | 4% | 67% |
| CC(C(=O)O)c1cc(C(=O)c2ccc(F)cc2)ccc1O (configuration not stated) | -8% | -1% | 46% | 74% | 56% | 22% | 32% | 33% | 49% |
| CCCC(C(=O)O)c1cc(C(=O)c2cccs2)ccc1O (configuration not stated) | -42% | -33% | 87% | 86% | 52% | 26% | 30% | 33% | 50% |
| CCCCC1C(=O)Oc2ccc(C(=O)c3cccs3)cc21 (configuration not stated) | 61% | 73% | 68% | 89% | -55% | 4% | -22% | -1% | 62% |
| COc1ccc(C(=O)c2ccc3c(c2)C(C)C(=O)O3)cc1 (configuration not stated) | 44% | 50% |  | 70% | 22% | -9% | 5% | -9% | 51% |
| O=C1Oc2ccc(C(=O)c3cccs3)cc2/C1=C/c1ccc(Cl)cc1 | 73% | 71% | 77% | 93% | -14% | -5% | -18% | 12% | 69% |
| CC(C)(C)c1cc(/C=C2\C(=O)Oc3ccc(C(=O)c4cccs4)cc32)cc(C(C)(C)C)c1O | -8% | -11% | -14% | 26% | 8% | -28% | -7% | 17% | 6% |
| CCC1(CC)C(=O)Oc2ccc(C(=O)c3cccs3)cc21 | -7% | 2% | 62% | 90% | 41% | 18% | 17% | 23% | 48% |
| CC(C(=O)O)c1cc(C(=O)c2cccs2)ccc1O (configuration not stated) | -84% | -68% | 76% | 89% | 35% | 39% | 34% | -15% | 76% |
| CCCC1C(=O)Oc2ccc(C(=O)c3cccs3)cc21 (configuration not stated) | 7% | -2% | 85% | 81% | 67% | 23% | 41% | 61% | 49% |
| CCCCC(C(=O)O)c1cc(C(=O)c2cccs2)ccc1O (configuration not stated) | 60% | 60% | 44% | 64% | 53% | 5% | 29% | 14% | 51% |
| O=C(c1ccc(O)c(C(Cc2ccccc2)C(=O)O)c1)c1cccs1 (configuration not stated) |  |  |  |  | 10% | 29% | 30% | 6% |  |
| CCC(C(=O)O)c1cc(C(=O)c2cccs2)ccc1O (configuration not stated) | -33% | 16% |  | 92% | 76% | 20% | 64% | 60% | 65% |
| Cc1ccc(C(=O)c2ccc(O)c(C(C)C(=O)O)c2)s1 (configuration not stated) | -36% | -69% | 54% | 82% | 29% | 13% | 11% | -16% | 49% |
| CC1(C)C(=O)Oc2ccc(C(=O)c3cccs3)cc21 | 49% | 52% | 81% | 81% | 50% | 28% | 36% | 44% | -37% |
| C=CCc1cc(C(=O)c2cccs2)cc2c1OC(=O)C2C (configuration not stated) | -24% | 14% | 88% | 93% | 17% | 1% | 6% | 5% | 77% |
| CC(C)(C(=O)O)c1cc(C(=O)c2cccs2)ccc1O | -23% | -20% | 80% | 90% | 46% | 4% | 20% | 26% | 55% |
| CCC(CC)(C(=O)O)c1cc(C(=O)c2cccs2)ccc1OC |  |  |  |  | 42% | -11% | 16% | 42% |  |
| CC1C(=O)Oc2ccc(C(=O)c3ccco3)cc21 (configuration not stated) | 3% | 20% | 81% | 81% | 25% | -5% | 12% | 2% |  |
| COc1ccc(C(=O)c2ccc(O)c(C(C)C(=O)O)c2)cc1 (configuration not stated) | -10% | 5% |  | 89% | 22% | 12% | 31% | 7% | 58% |
| O=C(O)/C(=C\c1ccccc1)c1cc(C(=O)c2cccs2)ccc1O |  |  |  |  | -15% | 15% | 11% | 5% |  |
